Compound activity deposited in PubChem by several laboratories.
ALR inh – human ALR oxidase inhibition via reduced H2O2; purified ALR, DTT oxidation, H2O2 HRP-luminol luminescence; 3.8% of 290,000 active; P55789; inhibition, % (concentration not given with the values);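 active = mean replicate inhibition above about 79%, with every replicate also reaching it, limit read from the data; inconclusive = only one of the two criteria met; inactive = mean below limit and not every replicate reaching it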
PREPL inh – inhibitors of human prolyl oligopeptidase-like enzyme PREPL | Q4J6C6 | recombinant PREPL, fluorescence polarization activity-based probe | inhibition, % at 5.96 µM | 0.68% of 320,000 active; in the data active = inhibition above about 43%;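 note: 0% = enzyme with DMSO and 100% = wells lacking enzyme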
Rin1 Abl inh – human Rin1-Abl interaction inhibition; P00519+Q13671; TR-FRET Rin1/Abl binding, biochemical; inhibition, % at 7.35 µM; AID 588664; 0.4% of 360,000 active; in the data active = inhibition above about 5%, passing the limit was not always enough
UBC13 polyUb – blocks human UBC13 polyubiquitin chain formation. AID 485273. 0.47% of 330,000 active. TR-FRET. P61088. inhibition, % at 20 µM; in the data active = inhibition above about 45%, passing the limit was not always enough; inconclusive = no clear call, values can overlap the other calls
Target sequence (P61088 whole entry, looked up): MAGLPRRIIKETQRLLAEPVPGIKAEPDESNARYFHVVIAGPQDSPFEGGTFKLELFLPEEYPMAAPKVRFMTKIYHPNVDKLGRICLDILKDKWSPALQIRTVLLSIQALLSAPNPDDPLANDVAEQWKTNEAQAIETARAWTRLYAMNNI
RBBP9 inhibitor – inhibitors of human serine hydrolase RBBP9 | O75884 | recombinant RBBP9, FP-Rh probe fluorescence polarization | inhibition, % at 7.94 µM | 0.2% of 220,000 active | AID 1515;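 active = inhibition above the campaign mean of all tested compounds plus 3 SD, cut at about 14% in these data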;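 note: plate controls were DMSO wells with RBBP9 for no effect and wells lacking RBBP9 protein for full effect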
Target sequence (O75884 whole entry, looked up): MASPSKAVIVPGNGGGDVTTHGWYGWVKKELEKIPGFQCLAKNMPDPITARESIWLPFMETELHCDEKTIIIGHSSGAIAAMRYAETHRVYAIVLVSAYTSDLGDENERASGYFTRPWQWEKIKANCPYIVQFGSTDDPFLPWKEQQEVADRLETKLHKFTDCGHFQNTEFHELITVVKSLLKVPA
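System: RBBP9 protein | Quantity: 2.5 µM RBBP9 dispensing solution, before mixing | Reagent: FP-Rh probe, 375 nM dispensing solution | Timing: Enzyme-compound preincubation 30 min, then probe labeling 45 min, 25 °C | Measured by: Fluorescence polarization | Read-out: % inhibition | Replication: One well per compound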
UBC9 SUMO inh – SUMOylation inhibition; HTRF SUMOylation assay, SAE1/SAE2 + UBC9, in vitro; inhibition, % at 35 µM; 0.36% of 290,000 active; AID 2006; in the data active = inhibition above about 50%, passing the limit was not always enough; inconclusive = no clear call, values can overlap the other calls
Target sequence (P63279 whole entry, looked up): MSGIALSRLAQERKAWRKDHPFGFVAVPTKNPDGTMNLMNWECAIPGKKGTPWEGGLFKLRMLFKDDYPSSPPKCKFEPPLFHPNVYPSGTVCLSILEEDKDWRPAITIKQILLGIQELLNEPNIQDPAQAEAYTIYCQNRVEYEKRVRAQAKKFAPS
Rin1-Abl confirm – Rin1-Abl interaction inhibition confirmation; shares compounds with Rin1 Abl inh; TR-FRET Rin1-Abl binding, purified proteins; inhibition, % at 7.35 µM; 49% of 1,300 active; AID 602124
GFP quench-1 – quenches GFP fluorescence, counter-screen for Rin1-Abl inhibitors. shares compounds with Rin1 Abl inh. inhibitors/quenchers counterscreen. inhibition, % at 6.75 µM. 8.5% of 1,300 active. AID 602125;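 note: ABL1-eGFP fusion protein alone without its partner RIN1-SBP; 0% = protein with vehicle and 100% = wells lacking protein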
GFP quench DR – GFP fluorescence interference dose response | shares compounds with Rin1 Abl inh | GFP fluorescence interference/quenching counterscreen | IC50, µM | 230 tested, under 10 active | AID 602182; call rule not given here;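 note: ABL1-eGFP fusion protein alone without its RIN1 binding partner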
GFP quench-2 – GFP quenching artifact for Rin1-Abl inhibitor hits | IC50, µM | GFP fluorescence quenching counterscreen, biochemical | shares compounds with Rin1 Abl inh | AID 602397 | 25 tested, under 10 active; call rule not given here
Numbers without * were called inactive; u = inconclusive; x = no result given. Hits are enriched below; roughly 4.3% of the tested compounds scored in any of these assays. Cut-off read from the data, not from the text of the source, unless noted: active = inhibition above about 6.5%; inactive = the rest.

SMILES | ALR inh | PREPL inh | Rin1 Abl inh | UBC13 polyUb | RBBP9 inhibitor | UBC9 SUMO inh | Rin1-Abl confirm | GFP quench-1 | others
CC(=O)NC(c1ccc(C)cc1)c1cc(Cl)c2cccnc2c1O (centres undefined) | 18 | x | 7.0* | -8 | x | -33 | 6 | 2
CN(Cc1ccccc1)C(=O)c1ccc(NC(=O)Cc2ccc(NC(=O)C3CCN(C(=O)C4CCCC4)CC3)cc2)cc1 | x | x | 14* | x | x | x | 19* | -2 | GFP quench DR=>68
Cc1ccc(Nc2nc(N)nc(CSc3nnc(-c4ccncc4)o3)n2)cc1 | 0 | -13 | 9.6* | -1 | -4 | 0 | 10* | 0
CN(C)S(=O)(=O)c1ccc(C(=O)OC2CCOC2=O)cc1 (centres undefined) | -1 | 4 | 6.9* | 3 | x | -7 | 1 | -2
COc1ccc(Cc2nnc(NC(=O)c3ccccc3C)s2)cc1 | -1 | -6 | 1 | 0 | x | -1 | x | x
CCN(CC)CCCn1c2c(c(SCC(=O)Nc3cc(OC)cc(OC)c3)nc1=O)CCC2 | -362 | -3 | 2 | 6 | x | x | x | x
Cc1nc(NC(=O)CN2CCOCC2)sc1-c1ccccc1 | -23 | 6 | -4 | 3 | -7 | -30 | x | x
Oc1ccc(/C=N/Nc2ccc(C(F)(F)F)cn2)c(O)c1 | 22 | 9 | 5 | -11 | x | -41 | x | x
O=C(NCCc1ccc(Cl)cc1)c1ccc(NC2=NC3CS(=O)(=O)CC3S2)cc1 (centres undefined) | -13 | 10 | 7.4* | -9 | x | 0 | 8.1* | 1
Cc1ccc2nc(SCC(=O)Nc3ccc4c(c3)CCC4)[nH]c2c1 | x | -22 | 0 | 5 | -4 | -34 | x | x
O=C1CNC(=O)N1CC(O)Cn1c2ccccc2c2ccccc21 (centres undefined) | -3 | -4 | 24* | 4 | -2 | 16 | 28* | -1 | GFP quench DR=>67
Cc1cc(=O)n2c(C(=O)Nc3ccc(C)c(C)c3)c(C(=O)Nc3ccccc3)sc2n1 | 5 | -40 | 1 | -8 | -6 | 12 | x | x
O=C(CCN1CCN(c2ccccc2F)CC1)Nc1ccccc1F | 2 | 19 | 3 | -3 | -4 | 4 | x | x
COc1ccc(-c2[nH]ncc2/C=N\NC(=O)c2ccc(Br)o2)cc1OC | 5 | 8 | -5 | -5 | x | 4 | x | x
O=C(c1ccc(OC2CCN(C/C=C/c3ccccc3)CC2)cc1)N1CCCCC1 | 1 | -2 | 6.3* | 3 | x | 5 | 0 | 0
CCCn1c(-c2cccc(F)c2)nc2c1c(=O)[nH]c(=O)n2Cc1ccccc1 | -34 | -8 | 3 | 9 | x | -7 | x | x
O=S(=O)(Nc1nccs1)c1ccc(Br)cc1 | -5 | 6 | 11* | -9 | -10 | -10 | -2 | 0
Cc1[nH]n(-c2ccccc2)c(=O)c1C(c1ccc(O)c([N+](=O)[O-])c1)c1c(C)[nH]n(-c2ccccc2)c1=O | -3 | -3 | 13* | -188 | 7 | x | -4 | 4
O=C(Nc1ccc(Br)cc1)C1CCN(C(=O)c2ccco2)CC1 | -7 | -7 | 2 | -10 | x | 9 | x | x
COc1ccc(CCNC(=O)CN2C(=O)NC3(CCCCC3C)C2=O)cc1 (centres undefined) | 6 | 1 | 2 | -9 | x | x | x | x
N=c1ccn(O)cc1CCc1ccccc1 | x | x | 17* | x | x | x | 22* | 0 | GFP quench DR=>67
COc1ccccc1CCC(=O)OCC(=O)NC1CCCCC1 | -2 | 8 | -1 | 8 | x | 14 | x | x
O=C(Nc1ccn([C@H]2CC[C@@H](CO)O2)c(=O)n1)c1ccccc1 | -9 | -7 | 24* | 3 | -3 | 1 | 22* | -2 | GFP quench DR=>68
CCOc1nc(Nc2ccc(OC)cc2)nc(OCC)n1 | 6 | 2 | 9.2* | 0 | -10 | -4 | 3 | -1
CC(C)c1ncc(CO)n1Cc1c(Cl)cccc1Cl | x | x | -3 | x | x | x | x | x
SMILES | ALR inh | PREPL inh | Rin1 Abl inh | UBC13 polyUb | RBBP9 inhibitor | UBC9 SUMO inh | Rin1-Abl confirm | GFP quench-1 | others
COc1ccc(/C=C/c2c([N+](=O)[O-])c(=O)n(C)c(=O)n2C)cc1OC | -14 | 2 | 4 | -4 | -6 | -4 | x | x
c1ccc2c(c1)-c1cccc3c1c-2cc1ccccc13 | -1 | -4 | x | 28 | x | x | x | x
O=C(Cc1ccc(NC2=NC3CS(=O)(=O)CC3S2)cc1)NCc1ccccc1Cl (centres undefined) | -1 | 8 | 16* | 6 | x | 17 | 16* | 0
Cc1ccc(Nc2nc(CSc3nnnn3-c3ccccc3)cs2)cc1 | 9 | 14 | -2 | 4 | -10 | 6 | x | x
CC(=O)Oc1ccc2c(=O)oc(-c3ccccc3)nc2c1 | 0 | 9 | -1 | -1 | x | 6 | x | x
CCC(=O)Nc1nc2ccc(S(C)(=O)=O)cc2s1 | -3 | -1 | 0 | 6 | 1 | 3 | x | x
CC(C)(C)OC(=O)NCCc1n[nH]c(=S)o1 | 35 | 5 | -3 | 4 | -4 | 12 | x | x
O=C(Nc1cccc(-c2nnc(-c3ccco3)o2)c1)c1ccccc1 | -1 | -21 | 10* | 6 | -7 | 4 | -2 | -2
CCOc1ccc(-n2c(N)c(C(=O)NCc3ccco3)c3nc4ccccc4nc32)cc1 | -9 | 14 | -2 | -20 | -11 | 19 | x | x
CC(=O)Nc1cc(Br)ccc1O | 5 | 14 | 1 | 5 | -1 | -11 | x | x
Cc1ccc(C(=O)NCc2ccncc2)cc1S(=O)(=O)Nc1cccc(C)c1C | 0 | 7 | 15* | 10 | x | -1 | -1 | -3
O=c1cc(OCc2ccccc2)cc[nH]1 | x | 13 | 96* | 12 | x | x | 99* | 1 | GFP quench DR=>67;GFP quench-2=>68
CN(C)CCNC(=O)c1cccc(S(=O)(=O)Nc2ccc(F)cc2)c1 | -4 | -16 | 9.2* | 3 | -9 | -2 | -2 | -1
CCOc1ccccc1N1CC(C(=O)Nc2cc(Cl)ccc2C)CC1=O (centres undefined) | -2 | 4 | 3 | 7 | x | 2 | x | x
CC(C)(C)c1nnc(NS(C)(=O)=O)s1 | -8 | 8 | 9.9* | -2 | -2 | x | 1 | 1
COc1ccc(OC)c(CN2CCN(S(=O)(=O)c3ccc(NC(C)=O)cc3)CC2)c1 | 0 | 17 | 10* | -3 | -12 | 8 | 1 | 0
